These results are taken from ChEMBL document CHEMBL3244308, “Potential antitumor agents. 22. Latentiated congeners of the 4'-(9-acridinylamino)methanesulfonanilides” (J Med Chem, 1977).

In general, ILS refers to the gain in survival time of treated over control animals, in per cent. What is called half-life is how long it takes for the measured level to halve. A low value points to fast loss.

The subject of data set [1] is L1210. The data set can be described thus: Antitumor activity against mouse L1210 cells subcutaneously xenografted in ip dosed C3H/DBA2 F1 hybrid mouse assessed as increase in host lifespan administered daily for 5 days starting 24 hrs post-tumor implantation. It counts as functional. The method, boiled down: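 10⁵ L1210 cells implanted sc above the right axilla into 18.5-22.5-g C3H/DBA2 F1 mice. Daily ip dosing for 5 days from 24 h after implant, as water-soluble salts or as homogenized suspensions in aqueous methylcellulose. Groups of six mice. Increase in life span (T/C% − 100) at the optimum dose (maximal life-span increase, mg/kg/day); 50-day survivors counted.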

In data set [2] the test system is L1210. The data set can be described thus: Antitumor activity against mouse L1210 cells intraperitoneally xenografted in ip dosed C3H/DBA2 F1 hybrid mouse assessed as increase in host lifespan administered daily for 5 days starting 24 hrs post-tumor implantation. It counts as functional. The method, boiled down:
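10⁵ L1210 cells implanted ip into 18.5-22.5-g C3H/DBA2 F1 mice. Daily ip treatment for 5 days from 24 h after implant, as water-soluble salts (methanesulfonate or hydrochloride) or as homogenized suspensions in aqueous methylcellulose. Groups of six mice. Read-out is increase in life span (T/C% − 100) at the optimum dose (maximal life-span increase, mg/kg/day); 50-day survivors counted.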

A short description of data set [3]: Lipophilic-hydrophilic balance, Rm of the compound by reversed-phase partition chromatography. It counts as physicochemical.
Another data set deals with Mus musculus. The data set can be described thus: Toxicity in ip dosed mouse assessed as optimum dose that providing maximum increase in life span administered qd for 1 to 5 days. It counts as organism-based. As to conditions: in vivo. The method, boiled down: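 Mice were C3H/DBA2 F1 hybrids weighing 18.5-22.5 g. L1210 cells (10^5) were implanted ip or sc above the right axilla. Daily ip treatment began 24 h later and continued for 5 days (dq 1-5), given in water or as a homogenized suspension in aqueous methylcellulose. The optimum dose (mg/kg/day) is the one giving maximum life-span increase (T/C% - 100). Groups were six mice; 50-day survivors were counted.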

The next data set has as its system Blood. The data set can be described thus: Stability in mouse blood assessed as 4'-(9-acridinylamino)methanesulfonanilide release at 37 degC. The data set is classed as ADME, tissue-based.
A short description of data set [4]: Half life of the compound in 0.1 M mercaptoethanol buffer at pH 7.4 at 37 degC by thiolytic assay. The data set is classed as physicochemical.

For the molecule `CCCC(=O)N(c1ccc(Nc2c3ccc([N+](=O)[O-])cc3nc3c(C)cccc23)cc1)S(C)(=O)=O`, the results for the ILS in the data set on L1210 [1] and in the data set with L1210 [2] were 31% and 71%, respectively. This molecule also yielded a Rm in data set [3] of 0.31. Also, the Activity with Mus musculus was 50 mg/kg.
Regarding `CC(=O)N(c1ccc(Nc2c3ccc([N+](=O)[O-])cc3nc3c(C)cccc23)cc1)S(C)(=O)=O`, the ILS in the data set on L1210 [1] was 188%; in the data set with L1210 [2], 217%. Moreover, the Rm in data set [3] is reported as -0.03. For the same molecule, the Activity in the data set on Mus musculus amounted to 200 mg/kg.
As to `CCC(=O)N(c1ccc(Nc2c3ccc([N+](=O)[O-])cc3nc3c(C)cccc23)cc1)S(C)(=O)=O`, the ILS is listed as 27% in the data set on L1210 [1] and 81% in the data set on L1210 [2]. In data set [3], the Rm is 0.2. For the same molecule, the Activity with Mus musculus is 50 mg/kg.
For `Cc1cccc2c(Nc3ccc(NS(C)(=O)=O)cc3)c3ccc([N+](=O)[O-])cc3nc12` the same measures were 98%, 113%, -0.01 and 100 mg/kg.
As for `CC(=O)N(c1ccc(Nc2c3ccccc3nc3ccccc23)cc1)S(C)(=O)=O.Cl`, the ILS with L1210 [1] was found to be 68%; in the data set with L1210 [2], 109%. Besides, in the data set with Blood, the Stability result is reported as “Unstable”. Also, in data set [4], the half-life worked out at 6.6 h. The molecule further registered a Rm in data set [3] of -0.14. Moreover, the Activity in the data set with Mus musculus was found to be 160 mg/kg.
As to `CN(C)/N=N/c1ccc2c(Nc3ccc(NS(C)(=O)=O)cc3)c3ccccc3nc2c1.Cl`, the ILS with L1210 [1] was found to be 38%; in the data set on L1210 [2], 110%. In addition, the Rm in data set [3] is recorded as 0.22. Further, the Activity in the data set on Mus musculus was 8 mg/kg.
For `CCCN(C)/N=N/c1ccc2c(Nc3ccc(NS(C)(=O)=O)cc3)c3ccccc3nc2c1.CS(=O)(=O)O` the same measures were 27%, 98%, 0.47 and 15 mg/kg.
For `COc1cc(NS(C)(=O)=O)ccc1Nc1c2ccccc2nc2cc(/N=N/N(C)C)ccc12.Cl` the same measures were 34%, 141%, 0.38 and 10 mg/kg.
For `CCCN(C)/N=N/c1ccc2c(Nc3ccc(NS(C)(=O)=O)cc3OC)c3ccccc3nc2c1.CS(=O)(=O)O` the same measures were 59%, 100%, 0.65 and 15 mg/kg.
Consider `CS(=O)(=O)Nc1ccc(Nc2c3ccccc3nc3cc(N=[N+]=[N-])ccc23)cc1.Cl`, for which the ILS in the data set with L1210 [1] was determined as 64%; in the data set on L1210 [2], 216%. Besides, the Rm in data set [3] is reported as -0.02. In addition, the Activity in the data set with Mus musculus was 16 mg/kg.
The corresponding values for `COc1cc(NS(C)(=O)=O)ccc1Nc1c2ccccc2nc2cc(N=[N+]=[N-])ccc12.Cl` are 47%, 118%, 0.14 and 8 mg/kg.
`COc1cc(NS(C)(=O)=O)ccc1Nc1c2ccccc2nc2ccccc12` [AMSACRINE]: the results for the ILS with L1210 [1] and with L1210 [2] were 27% and 114%, respectively. Also, in data set [3], the Rm is on record as 0.18. The Activity with Mus musculus was determined as 6.7 mg/kg.
